Screens: PubChem, several laboratories
Rows were chosen to be rich in hits. Some 3.3% of all compounds tested hit in one or more screens of this group.
FXN GAA850 act – FXN promoter activators, primary screen, cell-based, luciferase luminescence, HEK293 lucGAA850. HEK293 lucGAA850 FXN promoter luciferase reporter, 24 h; percent of 10 µM SAHA response. activation, % at 6 µM. 0.56% of 360,000 active;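 active = activation above the average of all compounds screened plus 3 SD, cutoff fixed separately per campaign, cut at about 7.5% in these data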
AHR act – AHR activators, primary screen, cell-based, luminescence, luciferase reporter, human. Aryl hydrocarbon receptor (Homo sapiens), P35869. AHR-responsive luciferase reporter cells. activation, % at 5 µM. 2.5% of 320,000 active; in the data active = activation above about 47%
STAT3 activator – IL-6 driven STAT3 reporter potentiators, primary screen, U3A cells, luciferase, luminescence, MLSCN library; IL-6 STAT3-luciferase reporter; 100% = signal with IL-6 EC80 alone; activation (% of control), % at 5.6 µM; 0.91% of 190,000 active;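 active = activation above the screen-wide mean of compound activation plus 3 SD, cut at about 130% in these data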
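Material: STAT3-luciferase reporter U3A cells. Controls: IL-6-treated wells, 100% activation. Read-out: % activation versus median of IL-6-stimulated wells. Probe or stimulus: IL-6 stimulus at 33 ng/mL final. Timing: compound 1 h, then IL-6 6 h at 37 °C. Signal: reporter luminescence signal.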
ABCB6 inh MLPCN – ABCB6 transporter inhibitors, primary screen, K562-ABCB6 cells, flow cytometry, MLPCN library | fluorescence ratio to DMSO, % at 10 µM | 0.19% of 360,000 active | K562-ABCB6 porphyrin accumulation, 1 h; hits give low values;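 active = fluorescence ratio to DMSO below 75%, the collection mean minus 3 SD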;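 note: signal is porphyrin accumulated inside mitochondria; lower ratio means ABCB6 inhibition with less porphyrin fluorescence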
Target sequence (Q9NP58 whole entry, looked up): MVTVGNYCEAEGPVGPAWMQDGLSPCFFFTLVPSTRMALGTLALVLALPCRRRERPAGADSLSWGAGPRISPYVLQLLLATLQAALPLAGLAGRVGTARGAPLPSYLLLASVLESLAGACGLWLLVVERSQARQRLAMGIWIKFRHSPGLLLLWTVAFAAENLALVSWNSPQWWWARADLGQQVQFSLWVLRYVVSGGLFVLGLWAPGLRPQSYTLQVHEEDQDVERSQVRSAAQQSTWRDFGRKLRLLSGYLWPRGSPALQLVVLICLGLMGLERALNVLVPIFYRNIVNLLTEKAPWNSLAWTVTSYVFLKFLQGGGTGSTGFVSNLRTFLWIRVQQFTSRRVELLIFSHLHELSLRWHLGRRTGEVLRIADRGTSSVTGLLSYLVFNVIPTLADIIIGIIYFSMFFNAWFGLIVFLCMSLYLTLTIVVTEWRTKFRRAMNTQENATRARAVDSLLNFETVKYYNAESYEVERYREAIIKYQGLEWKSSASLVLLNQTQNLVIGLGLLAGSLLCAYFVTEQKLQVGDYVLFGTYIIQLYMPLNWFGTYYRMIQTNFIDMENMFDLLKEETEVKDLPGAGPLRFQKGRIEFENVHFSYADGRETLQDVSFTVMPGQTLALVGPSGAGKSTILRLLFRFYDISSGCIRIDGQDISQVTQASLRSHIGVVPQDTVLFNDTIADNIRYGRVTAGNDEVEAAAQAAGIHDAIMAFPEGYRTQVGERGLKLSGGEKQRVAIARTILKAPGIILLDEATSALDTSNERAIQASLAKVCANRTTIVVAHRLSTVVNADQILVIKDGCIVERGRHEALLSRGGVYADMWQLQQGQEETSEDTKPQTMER
Large screens that a line does not name were inactive.

CN(C)C(=O)CSc1nnc2sc3ccccc3n12	AHR act 57
Cc1ccc2nc(-c3ccc(SCC(=O)Nc4nc(C)cs4)nc3)[nH]c2c1	AHR act 66.7
O=C(CN1CCc2ccccc21)NC(=O)NCc1ccco1	STAT3 activator 135.4
COC(=O)c1cn[nH]c1NC(=S)Nc1ccc(C)cc1Cl	none
COc1ccccc1NC(=O)Cc1nn(C)c(=O)c2ccccc12	AHR act 64.2
Cc1cccc2cc(C#N)c(NCCNS(=O)(=O)c3ccc4c(c3)OCCO4)nc12	none
CS(=O)(=O)Nc1ccc(C(=O)NCc2ccco2)cc1	none
COCCCN1CC(=O)N2Cc3[nH]c4ccccc4c3C[C@H]2C1=O	none (no result: STAT3 activator)
O=C(C=Cc1ccco1)c1ccc2ccccc2c1	none (no result: AHR act, STAT3 activator)
O=C(N/N=C/c1ccccn1)c1sc2ccccc2c1Cl	FXN GAA850 act 13.0 (no result: STAT3 activator)
NC(=O)c1cc(Cl)ccc1OCC(=O)Nc1ccc2c(c1)OCO2	AHR act 51.2 (no result: STAT3 activator)
O=C(N/N=C/c1cn(-c2ccccc2)nc1-c1cc2ccccc2o1)c1ccncc1	AHR act 68.3
COc1cc(NC(=O)c2cccnc2)c(Cl)cc1NC(=O)c1ccccc1	AHR act 75.3 (no result: STAT3 activator)
CC(OC(=O)CC1CCCC1)C(=O)Nc1ccc(Cl)cn1 (stereo not drawn)	none (no result: STAT3 activator)
Nc1ccc2nc(SCc3ccccc3F)sc2c1	none (no result: STAT3 activator)
O=C(NCc1ccccc1F)Nc1nnc([C@@H]2C[C@H](O)[C@@H](CO)O2)s1	none (no result: AHR act, STAT3 activator)
COc1ccc2oc(=O)c(/C(C)=N/Nc3nc(-c4cc(C)ccc4C)cs3)cc2c1	none
CS(=O)(=O)N1CCN(c2ccc([N+](=O)[O-])c(N3CCOCC3)c2)CC1	none
CCCN1CN(c2ccccc2)C(=S)N(c2ccccc2)C1	none (no result: STAT3 activator)
CNC(=O)c1cc(C)c(-c2ccccc2)s1	none
O=S(=O)(/C=C/c1ccccc1)N1CCN(c2cccc(Cl)c2)CC1	ABCB6 inh MLPCN 69.0
CC(=O)Nc1ccc(NC(=O)CSc2nc3ccccc3o2)cc1	none
CCOC(=O)CSc1ccc(C(=O)Nc2ccc(Cl)cc2)cn1	AHR act 57.6
c1ccc(Cn2nnc3c(Nc4ccc5c(c4)OCO5)nc(C4CC4)nc32)cc1	AHR act 69.6
Cn1c(NCc2c[nH]c3ccccc23)nc2ccccc21	AHR act 74.5, STAT3 activator 140.6
COc1cc(SC#N)ccc1N=Cc1c(C)[nH]n(-c2ccc(C)c(C)c2)c1=O	none
Cc1cc(C)c(C#N)c(SCC(=O)C(C)(C)C)n1	AHR act 59
CC(=O)Nc1ccc(-c2csc(Nc3ccccn3)n2)cc1	none (no result: STAT3 activator)
CCCCC[C@H](O)/C=C/C1C(=O)C=C[C@H]1C/C=C\CCCC(=O)OC (stereo partly drawn)	FXN GAA850 act 8.2 (no result: AHR act, STAT3 activator)
N=c1n(CCN2CCOCC2)c2ccccc2n1CC(=O)c1ccc(Cl)c(Cl)c1	AHR act 91.4
c1ccc(-c2cc(-c3nc4ccccc4[nH]3)c3ccccc3n2)cc1	AHR act 52
CCCCS(=O)(=O)/C=C\C=C/S(=O)(=O)CCCC	ABCB6 inh MLPCN 69
C/C(=N\NC(=O)CCC(=O)N/N=C(\C)c1ccc(C)o1)c1ccc(C)o1	AHR act 74 (no result: STAT3 activator)
COc1cccc(C2(O)CCN(C(=O)C3CCC3)CC2)c1	none
Cn1c(O)c(C=Nc2ccc(Br)cc2)sc1=O	AHR act 62.6
O=C(N/N=C/c1c[nH]c2ccccc12)c1ccn(Cc2ccc(Cl)cc2)n1	STAT3 activator 134.7
CCN(CC)C(=O)CSc1nnc2cc(C)c3ccccc3n12	AHR act 52
Cc1ccc(N=Nc2c(N)nn3c(C)cc(C)nc23)cc1	AHR act 58.3
CCCC(=O)N(CCc1ccc(OC)cc1)Cc1nc2ccccc2c(=O)[nH]1	none
CCOC(=O)CSc1ccc(C(=O)Nc2ccc(OC)cc2)cn1	AHR act 57.2
O=C(CC12CCC(CC1)C2)NCc1ccc2c(c1)OCO2	none
CCc1cc(=O)oc2cc(C)cc(OCC(=O)NCc3cccnc3)c12	AHR act 48.8 (no result: STAT3 activator)
COc1ccc(/C=C2\C(=O)NC(=S)N2C(=O)c2ccc(C)cc2)cc1	none
CC12CC3(C)CC(C)(C1)CC(C(=O)NCCc1ccc(S(N)(=O)=O)cc1)(C2)C3	none (no result: STAT3 activator)
CCCc1cc(=O)oc2cc(C)cc(OCC(=O)NCc3ccncc3)c12	none (no result: STAT3 activator)
Cc1nc(N2CCC(C)CC2)c2c(C)c(C(=O)Nc3ccccc3C(F)(F)F)sc2n1	none
